In ChEMBL document CHEMBL4406880, “Design, synthesis, and bioactivity of dihydropyrimidine derivatives as kinesin spindle protein inhibitors” (Bioorg Med Chem, 2019):

Assays:
Assay type in all cases: functional
[1] = tested on: SF-268; assay: Growth inhibition of human SF268 cells incubated for 48 hrs by sulforhodamine B assay; conditions: SF-268, 48 h
Summary of the method: (§1)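 NCI-60 five-dose SRB assay. Cells were exposed for 48 h to tenfold dilutions of 0.01, 0.1, 1, 10 and 100 µM, in RPMI 1640 with 5% FBS. Plates fixed with TCA at the time of drug addition served as the time-zero reference. GI50 is the concentration giving a 50% reduction in net growth. TGI is total growth inhibition. LC50 is a net 50% loss of the initial cells.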

[2] = tested on: SF-295; assay: Growth inhibition of human SF295 cells incubated for 48 hrs by sulforhodamine B assay; conditions: SF-295, 48 h; summary of the method: as §1
[3] = tested on: MCF7; assay: Growth inhibition of human MCF7 cells incubated for 48 hrs by sulforhodamine B assay; conditions: MCF7, 48 h
Summary of the method: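 NCI-60 five-dose SRB assay in RPMI 1640 with 5% FBS, 37 °C, 5% CO2. Compound given at five tenfold dilutions, 0.01–100 µM, for 48 h. Adherent cells fixed with TCA, suspension cells with 16% final TCA. Bound SRB read at 515 nm and growth calculated against time-zero and untreated controls. GI50 taken from dose–response curves as the concentration giving a 50% decrease in net cell growth.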

[4] = tested on: SNB-75; assay: Cell cycle arrest in human SNB75 cells assessed as accumulation in G2/M phase at 2 uM incubated for 24 hrs by propidium iodide based flow cytometry (reference value: 10.46 %)
Summary of the method: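 SNB-75 cells were exposed to 2 µM for 24 h at 37 °C, 5% CO2, then washed with PBS and fixed in 70% ethanol on ice for 15 min. They were stained 1 h at room temperature with 50 µg/mL propidium iodide, 0.1 mg/mL RNase A and 0.05% Triton X-100. DNA content was read by flow cytometry to give the % of cells in pre-G1, G0/G1, S and G2/M.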

[5] = tested on: IGROV-1; assay: Growth inhibition of human IGROV1 cells assessed as cell viability at 100 uM incubated for 48 hrs by sulforhodamine B assay; conditions: IGROV-1, 48 h, read-out: Activity
[6] = tested on: SK-MEL-5; assay: Growth inhibition of human SK-MEL-5 cells assessed as cell viability at 100 uM incubated for 48 hrs by sulforhodamine B assay; conditions: SK-MEL-5, 48 h, read-out: Activity
[7] = tested on: SK-MEL-2; assay: Growth inhibition of human SK-MEL-2 cells assessed as cell viability at 100 uM incubated for 48 hrs by sulforhodamine B assay; conditions: SK-MEL-2, 48 h, read-out: Activity
[8] = tested on: SNB-75; assay: Growth inhibition of human SNB75 cells assessed as cell viability at 100 uM incubated for 48 hrs by sulforhodamine B assay; conditions: SNB-75, 48 h, read-out: Activity
[9] = tested on: HCT-116; assay: Growth inhibition of human HCT116 cells assessed as cell viability at 100 uM incubated for 48 hrs by sulforhodamine B assay; conditions: HCT-116, 48 h, read-out: Activity
[10] = tested on: HOP-92; assay: Growth inhibition of human HOP92 cells assessed as cell viability at 100 uM incubated for 48 hrs by sulforhodamine B assay; conditions: HOP-92, 48 h, read-out: Activity
[11] = tested on: CAKI-1; assay: Growth inhibition of human Caki1 cells assessed as cell viability at 1 uM incubated for 48 hrs by sulforhodamine B assay; conditions: CAKI-1, 48 h, read-out: Activity
[12] = tested on: UACC-257; assay: Growth inhibition of human UACC257 cells assessed as cell viability at 1 uM incubated for 48 hrs by sulforhodamine B assay; conditions: UACC-257, 48 h, read-out: Activity
[13] = tested on: SK-MEL-5; assay: Growth inhibition of human SK-MEL-5 cells assessed as cell viability at 1 uM incubated for 48 hrs by sulforhodamine B assay; conditions: SK-MEL-5, 48 h, read-out: Activity
[14] = tested on: SW-620; assay: Growth inhibition of human SW620 cells assessed as cell viability at 1 uM incubated for 48 hrs by sulforhodamine B assay; conditions: SW-620, 48 h, read-out: Activity
[15] = tested on: HCT-116; assay: Growth inhibition of human HCT116 cells assessed as cell viability at 1 uM incubated for 48 hrs by sulforhodamine B assay; conditions: HCT-116, 48 h, read-out: Activity
[16] = tested on: HOP-92; assay: Growth inhibition of human HOP92 cells assessed as cell viability at 1 uM incubated for 48 hrs by sulforhodamine B assay; conditions: HOP-92, 48 h, read-out: Activity
[17] = tested on: Hs-578T; assay: Growth inhibition of human Hs 578T cells assessed as cell viability at 0.1 uM incubated for 48 hrs by sulforhodamine B assay; conditions: read-out: Activity
[18] = tested on: NCI/ADR-RES; assay: Growth inhibition of human NCI/ADR-RES cells assessed as cell viability at 0.1 uM incubated for 48 hrs by sulforhodamine B assay; conditions: read-out: Activity
[19] = tested on: HOP-62; assay: Growth inhibition of human HOP62 cells assessed as cell viability at 0.1 uM incubated for 48 hrs by sulforhodamine B assay; conditions: HOP-62, 48 h, read-out: Activity
[20] = tested on: A549; assay: Growth inhibition of human A549/ATCC cells assessed as cell viability at 0.1 uM incubated for 48 hrs by sulforhodamine B assay; conditions: A549, 48 h, read-out: Activity
Summary of the method: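 NCI-60 five-dose mode: five tenfold dilutions (0.01, 0.1, 1, 10, 100 µM) are applied for 48 h to cells in RPMI 1640 with 5% FBS at 37 °C. Endpoint is TCA fixation with sulforhodamine B read at 515 nm. % growth comes from the 0 h and control absorbances. GI50 is the concentration giving a 50% reduction in net cell growth.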

[21] = tested on: MDA-MB-231; assay: Growth inhibition of human MDA-MB-231 cells assessed as cell viability at 0.001 uM incubated for 48 hrs by sulforhodamine B assay relative to control; conditions: MDA-MB-231, 48 h, read-out: Activity
[22] = tested on: A498; assay: Growth inhibition of human A498 cells assessed as cell viability at 0.001 uM incubated for 48 hrs by sulforhodamine B assay relative to control; conditions: A498, 48 h, read-out: Activity
[23] = tested on: OVCAR-8; assay: Growth inhibition of human OVCAR8 cells assessed as cell viability at 0.001 uM incubated for 48 hrs by sulforhodamine B assay relative to control; conditions: OVCAR-8, 48 h, read-out: Activity
[24] = tested on: SF-539; assay: Growth inhibition of human SF539 cells assessed as cell viability at 0.001 uM incubated for 48 hrs by sulforhodamine B assay relative to control; conditions: SF-539, 48 h, read-out: Activity
[25] = tested on: RXF 393; assay: Growth inhibition of human RXF393 cells assessed as cell viability at 100 uM incubated for 48 hrs by sulforhodamine B assay; conditions: RXF 393, 48 h, read-out: Activity

## CC1=C(C(=O)OCc2ccccc2)C(c2ccc3c(c2)OCO3)n2c(nc3ccccc32)N1 (racemic)
[1]; read-out: GI50
  GI50: 0.51 µM
[1]; read-out: LC50
  LC50: > 100 µM
[1]; read-out: TGI
  TGI: > 100 µM
[1]; read-out: pGI50 (converted)
  GI50: 0.513 µM
[1]; read-out: pLC50 (converted)
  LC50: > 100 µM
[1]; read-out: pTGI
  TGI: > 100 µM
[2]; read-out: GI50
  GI50: 0.33 µM
[2]; read-out: LC50
  LC50 (concentration causing 50% net loss of initial cells): > 100 µM
[2]; read-out: TGI
  TGI: > 100 µM
[2]; read-out: pGI50 (converted)
  GI50: 0.331 µM
[2]; read-out: pLC50 (converted)
  LC50 (concentration causing 50% net loss of initial cells): > 100 µM
[2]; read-out: pTGI
  TGI: > 100 µM
[3]; read-out: GI50
  GI50: 0.32 µM
[3]; read-out: LC50 (the source's name)
  CC50: > 100 µM
[3]; read-out: TGI
  TGI: > 100 µM
[3]; read-out: pGI50 (converted)
  GI50: 0.316 µM
[3]; read-out: pLC50 (the source's name) (converted)
  CC50: > 100 µM
[3]; read-out: pTGI
  TGI: > 100 µM
[4]
  Activity: 37.59%
[5]
  viability at 100 µM: 29%
[6]
  viability at 100 µM: 35%
[7]
  viability at 100 µM: 37%
[8]
  viability at 100 µM: -24%
[9]
  viability at 100 µM: 18%
[10]
  viability at 100 µM: 53%
[11]
  viability at 1 µM: 20%
[12]
  viability at 1 µM: 50%
[13]
  viability at 1 µM: 32%
[14]
  viability at 1 µM: 23%
[15]
  viability at 1 µM: 26%
[16]
  viability at 1 µM: 41%
[17]
  viability at 0.1 µM: 88%
[18]
  viability at 0.1 µM: 86%
[19]
  viability at 0.1 µM: 96%
[20]
  viability at 0.1 µM: 99%
[21]
  viability at 0.001 µM: 97%
[22]
  viability at 0.001 µM: 81%
[23]
  viability at 0.001 µM: 95%
[24]
  viability at 0.001 µM: 91%
[25]
  viability at 100 µM: 15%
